One block for each compound: values may come before it.
What was measured:
[1] = target: T1, Sodium/glucose cotransporter 2 (Mus musculus, UniProt Q923I7); experiment: Inhibition of mouse SGLT2-mediated [14C]alpha-methylglucopyranoside uptake by cell based assay
T1 sequence (Q923I7 whole entry): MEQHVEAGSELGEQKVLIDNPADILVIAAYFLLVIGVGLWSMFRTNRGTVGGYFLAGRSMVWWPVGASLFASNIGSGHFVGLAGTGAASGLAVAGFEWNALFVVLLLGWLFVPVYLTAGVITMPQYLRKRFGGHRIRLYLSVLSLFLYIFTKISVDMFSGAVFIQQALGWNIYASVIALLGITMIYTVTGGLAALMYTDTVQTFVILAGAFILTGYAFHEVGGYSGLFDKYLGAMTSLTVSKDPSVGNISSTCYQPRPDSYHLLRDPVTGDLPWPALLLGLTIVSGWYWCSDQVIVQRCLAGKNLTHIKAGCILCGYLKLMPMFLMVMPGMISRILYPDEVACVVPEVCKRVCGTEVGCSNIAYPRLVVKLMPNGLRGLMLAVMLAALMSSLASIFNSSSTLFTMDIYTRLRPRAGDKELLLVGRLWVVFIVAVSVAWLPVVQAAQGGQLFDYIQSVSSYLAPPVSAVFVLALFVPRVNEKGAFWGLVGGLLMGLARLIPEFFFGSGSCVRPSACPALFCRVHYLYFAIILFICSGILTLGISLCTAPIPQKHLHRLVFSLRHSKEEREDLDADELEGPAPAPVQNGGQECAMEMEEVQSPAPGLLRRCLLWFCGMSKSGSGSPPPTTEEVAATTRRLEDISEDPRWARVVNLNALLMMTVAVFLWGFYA

[2] = target: T2, Sodium/glucose cotransporter 2 (Homo sapiens, UniProt P31639); experiment: Inhibition of human SGLT2 expressed in HEK293 cells assessed as inhibition of [14C]alpha-methylglucopyranoside uptake; type: cell-based
T2 sequence (P31639 whole entry): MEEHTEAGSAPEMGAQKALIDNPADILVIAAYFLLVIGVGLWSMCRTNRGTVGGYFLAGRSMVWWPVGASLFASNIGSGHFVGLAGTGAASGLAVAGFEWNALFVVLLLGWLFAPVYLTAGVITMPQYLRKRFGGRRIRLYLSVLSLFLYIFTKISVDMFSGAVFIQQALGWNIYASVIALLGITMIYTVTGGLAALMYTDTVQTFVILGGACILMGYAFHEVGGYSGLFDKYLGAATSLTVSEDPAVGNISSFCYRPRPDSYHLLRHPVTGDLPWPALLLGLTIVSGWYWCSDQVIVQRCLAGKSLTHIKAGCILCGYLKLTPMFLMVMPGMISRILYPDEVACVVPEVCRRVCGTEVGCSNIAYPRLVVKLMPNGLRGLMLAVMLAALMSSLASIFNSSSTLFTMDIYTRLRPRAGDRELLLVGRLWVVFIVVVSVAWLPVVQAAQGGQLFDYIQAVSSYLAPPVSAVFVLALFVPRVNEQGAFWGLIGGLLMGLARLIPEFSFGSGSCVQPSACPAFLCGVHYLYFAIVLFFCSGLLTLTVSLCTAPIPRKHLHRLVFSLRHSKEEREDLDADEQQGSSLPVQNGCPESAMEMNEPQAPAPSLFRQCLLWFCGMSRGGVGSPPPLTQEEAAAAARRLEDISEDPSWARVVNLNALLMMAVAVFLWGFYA
Method in brief: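 Cells stably expressing human SGLT2 were used to measure sodium-coupled uptake of [14C]α-methylglucopyranoside, a metabolically stable SGLT-specific glucose analogue. Uptake was measured across increasing compound concentrations, and IC50 was derived from the inhibition of uptake.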

[3] = (§1) Volume of distribution at steady state in mouse at 1 mg/kg, iv; type: ADME, organism-based; design: dose 1 mg/kg, route intravenous; settings: in vivo, read-out: Vdss
Mus musculus [4] = experiment: Half life in mouse at 10 mg/kg, po; type: ADME, organism-based; design: dose 10 mg/kg, route oral; settings: in vivo
Mus musculus [5] = experiment: Oral bioavailability in mouse at 10 mg/kg; type: ADME, organism-based; settings: in vivo
[6] = (§2) Half life in mouse at 1 mg/kg, iv; type: ADME, organism-based; design: dose 1 mg/kg, route intravenous; settings: in vivo
[7] = (§3) Cmax in mouse at 10 mg/kg, po; type: ADME, organism-based; design: dose 10 mg/kg, route oral; settings: in vivo
[8] = (§4) Apparent volume of distribution with respect to the bioavailability in mouse at 10 mg/kg, po; type: ADME, organism-based; settings: in vivo, read-out: Vc/F
[9] = (§5) Tmax in mouse at 10 mg/kg, po; type: ADME, organism-based; design: dose 10 mg/kg, route oral; settings: in vivo
[10] = (§6) AUC(last) in mouse at 10 mg/kg, po; type: ADME, organism-based, Plasma; design: time 0 - last, dose 10 mg/kg, route oral; settings: plasma
[11] = (§7) Tmax in mouse at 1 mg/kg, iv; type: ADME, organism-based; design: dose 1 mg/kg, route intravenous; settings: in vivo
[12] = (§8) AUC (0 to infinity) in mouse at 1 mg/kg, iv; type: ADME, organism-based, Plasma; design: dose 1 mg/kg, route intravenous, time infinity; settings: plasma
[13] = (§9) Mean resident time in mouse at 10 mg/kg, po; type: ADME, organism-based; design: dose 10 mg/kg, route oral; settings: in vivo
[14] = (§10) AUC (0 to infinity) in mouse at 10 mg/kg, po; type: ADME, organism-based, Plasma; design: time infinity, dose 10 mg/kg, route oral; settings: plasma
[15] = (§11) Mean resident time in mouse at 1 mg/kg, iv; type: ADME, organism-based; design: dose 1 mg/kg, route intravenous; settings: in vivo
[16] = Clearance in mouse at 1 mg/kg, iv; type: ADME, organism-based; design: dose 1 mg/kg, route intravenous; settings: in vivo
Mus musculus [17] = experiment: Apparent volume of distribution with respect to the bioavailability in mouse at 1 mg/kg, iv; type: ADME, organism-based; settings: in vivo
[18] = Apparent oral clearance in mouse at 10 mg/kg, po; type: ADME, organism-based; design: dose 10 mg/kg, route oral; settings: in vivo
Mus musculus [19] = experiment: as §1; type: ADME, organism-based; design: dose 1 mg/kg, route intravenous; settings: in vivo
Mus musculus [20] = experiment: as §2; type: ADME, organism-based; design: dose 1 mg/kg, route intravenous; settings: in vivo
Mus musculus [21] = experiment: as §3; type: ADME, organism-based; design: dose 10 mg/kg, route oral; settings: in vivo
Mus musculus [22] = experiment: as §4; type: ADME, organism-based; settings: in vivo
Mus musculus [23] = experiment: as §5; type: ADME, organism-based; design: dose 10 mg/kg, route oral; settings: in vivo
Mus musculus [24] = experiment: as §6; type: ADME, organism-based, Plasma; design: time 0 - last, dose 10 mg/kg, route oral; settings: in vivo
Mus musculus [25] = experiment: as §7; type: ADME, organism-based; design: dose 1 mg/kg, route intravenous; settings: in vivo
Mus musculus [26] = experiment: as §8; type: ADME, organism-based, Plasma; design: dose 1 mg/kg, route intravenous, time infinity; settings: in vivo
Mus musculus [27] = experiment: as §9; type: ADME, organism-based; design: dose 10 mg/kg, route oral; settings: in vivo
Mus musculus [28] = experiment: as §10; type: ADME, organism-based, Plasma; design: time infinity, dose 10 mg/kg, route oral; settings: in vivo
Mus musculus [29] = experiment: as §11; type: ADME, organism-based; design: dose 1 mg/kg, route intravenous; settings: in vivo

IC50 [1]: 1900 nM
IC50 [2]: 4600 nM
Structure (SMILES): CCOc1ccc(-c2cccc([C@@H]3OC(OC)[C@@H](O)[C@H](O)[C@H]3O)c2)cc1 (mixture of isomers)

Vd [3]: 1.98 L/kg
t1/2 (Mus musculus [4]): 2.76 h
F (Mus musculus [5]): 61.2%
half-life [6]: 1.07 h
Cmax [7]: 4.38 µM
Vd/F [8]: 8.48 L/kg
Tmax [9]: 0.38 h
AUC(0-t) [10]: 8.19 µM·h
Tmax [11]: 0.38 h
IC50 [1]: 7.1 nM
AUC(0-inf) [12]: 1.91 µM·h
IC50 [2]: 25 nM
MRT [13]: 4.6 h
AUC(0-inf) [14]: 11.7 µM·h
MRT [15]: 1.62 h
clearance [16]: 22.5 mL/min/kg
Vc/F (Mus musculus [17]): 1.91 L/kg
CL/F [18]: 35.4 mL/min/kg
Structure (SMILES): CCOc1ccc(Cc2cc([C@@H]3OC(OC)[C@@H](O)[C@H](O)[C@H]3O)ccc2Cl)cc1 (mixture of isomers; 7a)

IC50 [1]: 1900 nM
IC50 [2]: 2400 nM
Structure (SMILES): CCOc1ccc(Oc2cc([C@@H]3OC(OC)[C@@H](O)[C@H](O)[C@H]3O)ccc2Cl)cc1 (mixture of isomers)

Vdss (Mus musculus [19]): 2.93 L/kg
t1/2 (Mus musculus [4]): 6.96 h
F (Mus musculus [5]): 100%
t1/2 (Mus musculus [20]): 1.29 h
Cmax (Mus musculus [21]): 6.49 µM
Vc/F (Mus musculus [22]): 14.2 L/kg
Tmax (Mus musculus [23]): 0.25 h
AUC (Mus musculus [24]): 16.191 µM·h
Tmax (Mus musculus [25]): 0.25 h
IC50 [1]: 6.3 nM
AUC (Mus musculus [26]): 1.481 µM·h
IC50 [2]: 14 nM
MRT (Mus musculus [27]): 8.44 h
AUC (Mus musculus [28]): 17.458 µM·h
MRT (Mus musculus [29]): 1.77 h
Vc/F (Mus musculus [17]): 3.08 L/kg
Structure (SMILES): CCOc1ccc(Cc2cc([C@@H]3OC(OC)[C@@H](O)[C@H](O)[C@H]3O)ccc2Cl)cc1 (mixture of isomers; 7c)

IC50 [1]: 220 nM
IC50 [2]: 1100 nM
Structure (SMILES): CCOc1ccc(Cc2cccc([C@@H]3OC(OC)[C@@H](O)[C@H](O)[C@H]3O)c2)cc1 (mixture of isomers)

IC50 [1]: 280 nM
IC50 [2]: 4800 nM
Structure (SMILES): CCOc1ccc(Cc2cc([C@@H]3OC(OC)[C@@H](O)[C@H](O)[C@H]3O)ccc2Cl)cc1 (mixture of isomers; 7b)

IC50 [1]: 220 nM
IC50 [2]: 590 nM
Structure (SMILES): CCOc1ccc(Cc2cc([C@]3(C)OC(OC)[C@@H](O)[C@H](O)[C@H]3O)ccc2Cl)cc1 (mixture of isomers)

IC50 [1]: 92 nM
IC50 [2]: 170 nM
Structure (SMILES): COC1O[C@@H](c2ccc(Cl)c(Cc3ccc(O[C@H]4CCN(C)C4)cc3)c2)[C@H](O)[C@@H](O)[C@@H]1O (mixture of isomers)

IC50 [1]: 23 nM
IC50 [2]: 55 nM
Structure (SMILES): CCOc1ccc(Cc2cc([C@@H]3OC(OC)[C@@H](O)[C@H](O)[C@H]3O)ccc2C)cc1 (mixture of isomers)

IC50 [1]: 100 nM
IC50 [2]: 280 nM
Structure (SMILES): CCOc1ccc(Cc2cc([C@@H]3OC(O)[C@@H](O)[C@H](O)[C@H]3O)ccc2Cl)cc1 (mixture of isomers)

IC50 [1]: 100 nM
IC50 [2]: 180 nM
Structure (SMILES): COc1ccc(Sc2cc([C@@H]3OC(OC)[C@@H](O)[C@H](O)[C@H]3O)ccc2Cl)cc1 (mixture of isomers)

IC50 [1]: 7.1 nM
IC50 [2]: 25 nM
Structure (SMILES): CCOc1ccc(Cc2cc([C@@H]3OC(OC)[C@@H](O)[C@H](O)[C@H]3O)ccc2Cl)cc1 (stereo in doubt; 6a)

IC50 [1]: 19 nM
IC50 [2]: 58 nM
Structure (SMILES): CCOc1ccc(Cc2cc([C@@H]3OC(OCC)[C@@H](O)[C@H](O)[C@H]3O)ccc2Cl)cc1 (mixture of isomers)

IC50 [1]: 9.5 nM
IC50 [2]: 36 nM
Structure (SMILES): COC1O[C@@H](c2ccc(Cl)c(Cc3ccc(OCCO)cc3)c2)[C@H](O)[C@@H](O)[C@@H]1O (mixture of isomers)

— ChEMBL document CHEMBL1156071, “Novel L-xylose derivatives as selective sodium-dependent glucose cotransporter 2 (SGLT2) inhibitors for the treatment of type 2 diabetes” (J Med Chem, 2009)
